# Hits are enriched below; roughly 3.4% of the tested compounds scored in any of these assays.
# RanGTP-Impb inh: disruptors of Ran-importin-beta complex formation – biochemical, FRET, CFP-Ran, YFP-importin-beta, homogeneous, primary screen. cell-free CFP-Ran/YFP-importin-beta FRET ratio. inhibition, % (concentration not given with the values). hit rate 1.1% among 300,000;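 active = more than half of the replicate wells show a fall in the fluorescence ratio signal beyond about 16%, limit read from the data, passing the limit was not always enough; inconclusive = exactly half of the replicate wells pass the set limit; inactive = fewer than half of replicates pass the limit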
# Efa HMGR inh: inhibitors of class II HMG-CoA reductase from Enterococcus faecalis. AID 1066. inhibition, % at 10 µM. hit rate 0.41% among 190,000. purified E. faecalis HMGR, NADPH absorbance 340 nm kinetic;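 active = inhibition above a set limit, the median over all tested compounds plus 3 SD, cut at about 9.5% in these data; inconclusive = no clear call, values can overlap the other calls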;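 note: enzyme runs in reverse so mevalonate oxidation gives rising NADPH absorbance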
# Runt-SMMHC FRET: inhibitors of human RUNX1 Runt domain binding to CBFb-SMMHC; Q01196+Q13951; Cerulean-Runt/Venus-CBFb-SMMHC FRET ratio 530/480, 1 h; hit rate 0.74% among 220,000; inhibition, % at 20 µM;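 active = mean inhibition across duplicate retests at 20 µM reaching about 50%, limit read from the data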;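 note: inhibitors lower the FRET ratio by blocking Runt binding to CBFb-SMMHC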
# Runt-CBFb FRET: blocks binding of human RUNX1 Runt domain to CBFb. Q01196+Q13951. Cerulean-Runt/Venus-CBFb FRET ratio 530/480, 1 h. hit rate 0.46% among 220,000. inhibition, % at 20 µM;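 active = inhibition over about 50% at 20 µM in the single-dose screen, limit read from the data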
#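 Buffer or medium: Tris pH 7.5 buffer with BSA. Assay system: Cerulean-labeled Runt domain protein. Amount: each fluorescent fusion protein 100 nM. Read-out basis: loss of energy transfer signal. Incubation: 1 h compound exposure, room temperature. Probe or stimulus: Venus-CBFb binding partner, 100 nM. Detection: FRET, excitation 422 nm, emission at 530 and 480 nm.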
# Wee1 stabilizer: inhibitors of human Wee1 degradation; P30291; HeLa Luc-Wee1K328M stability, luciferase luminescence; 100% = proteasome inhibitor MG132 effect; reporter increase, % at 5 µM; hit rate 1.2% among 220,000; AID 1321;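 active = activation above the mean of all tested compounds plus 3 SD, set per screening run, cut at about 8.8% in these data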;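 note: cells exposed to compound for 20 h before luminescence read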
# PHOSPHO1 inh: blocks human PHOSPHO1 phosphatase activity | AID 1565 | Q8TCT1 | inhibition, % at 13.3 µM | hit rate 1.1% among 290,000 | recombinant PHOSPHO1, absorbance phosphatase assay; in the data active = inhibition above about 60%
# Target sequence (Q8TCT1 whole entry, looked up): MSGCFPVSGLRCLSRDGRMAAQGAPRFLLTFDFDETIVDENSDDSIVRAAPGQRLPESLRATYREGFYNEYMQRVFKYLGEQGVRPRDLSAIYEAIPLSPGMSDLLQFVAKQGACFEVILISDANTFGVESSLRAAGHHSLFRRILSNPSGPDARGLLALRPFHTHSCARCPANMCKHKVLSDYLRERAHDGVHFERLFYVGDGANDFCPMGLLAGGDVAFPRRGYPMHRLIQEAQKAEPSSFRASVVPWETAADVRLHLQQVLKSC
# Numbers stand for hits; – = inactive; ? = inconclusive; · = not tested or not shown.
SMILES,RanGTP-Impb inh,Efa HMGR inh,Runt-SMMHC FRET,Runt-CBFb FRET,Wee1 stabilizer,PHOSPHO1 inh
O=C(NCC(c1ccco1)N1CCN(c2ccccc2F)CC1)C(=O)NC1CCCC1 (centres undefined),–,·,·,·,·,·
CC(=O)Oc1ccc(-c2cc3ccccc3oc2=O)cc1,–,·,·,·,·,·
Cc1c(CC(=O)O)c(=O)oc2c(C)c3occ(-c4ccccc4)c3cc12,19,·,·,·,·,·
COc1ccc(/C=C2\CCc3c2nc2ccccc2c3C(=O)O)cc1OC,–,·,–,–,–,–
CC(C(=O)OCC(=O)c1cccc([N+](=O)[O-])c1)N1C(=O)C2C3CCC(C3)C2C1=O (centres undefined),–,–,–,–,–,–
CCCC1=NN2C(=N)/C(=C\c3ccc(SCc4ccco4)o3)C(=O)N=C2S1,–,–,–,–,–,89
COCCNC(=S)NCCCNc1nc2cc3c(cc2cc1C#N)OCO3,87.5,–,–,–,–,–
O=C(OCCCOC(=O)c1cc[n+]([O-])cc1)c1cc[n+]([O-])cc1,–,·,·,·,·,62
COc1ccc(C(=O)N(C)C(C)c2ccon2)cc1OC1CCN(C(C)C)CC1 (centres undefined),–,·,·,·,·,–
CCOc1ccc(S(=O)(=O)N2CCOCC2)cc1NC(=O)CN1C(=O)NC2(CCCC2)C1=O,–,·,·,·,·,·
COc1ccc(N(C(=O)c2cc3ccccc3oc2=O)C2C=CS(=O)(=O)C2)cc1 (centres undefined),–,–,–,–,–,60.9
Cc1ccc(-c2n[nH]c(=S)n2Cc2ccccc2)cc1,–,–,–,–,–,99.8
COc1ccccc1C(=O)N/N=C/c1ccc2c(c1)OCO2,–,·,·,·,·,–
O=S(=O)(c1cccc(Cl)c1Cl)N1CCN(C(=S)NCCCN2CCOCC2)CC1,25,–,–,–,–,–
CCOC(=O)c1c(C)oc2ccc(OCc3cc(C(=O)OC)oc3C)cc12,–,–,–,–,–,–
C/C(=N/NS(=O)(=O)c1ccc(Br)cc1)c1ccc(NC(=O)c2ccc(C)o2)cc1,–,–,–,–,–,74
Nc1ccc(Oc2cccc(Oc3ccc(N)cc3)c2)cc1,–,–,–,–,–,–
CCc1ccc(NCc2nc3ccccc3c(=O)[nH]2)cc1,–,–,–,–,–,–
CC(C)NS(=O)(=O)c1ccc(CCC(=O)NCc2ccncc2)cc1,–,–,–,–,9.5,–
O=C(NCCO)c1ccc2[nH]c3c(c2c1)CCCC3,18,–,–,–,–,–
Cc1sc2ncn(CC(=O)N3CCN(c4ccccc4)CC3)c(=O)c2c1S(=O)(=O)N1CCOCC1,–,·,·,·,·,–
N#CC1=C(N)Oc2cc(O)ccc2C1c1cccnc1 (centres undefined),38,–,–,–,–,–
CC(C)COc1ccc(C(=S)N2CCCC2)cc1,–,·,·,·,·,·
O=C(OC1CCCCC1)c1ccc2c(c1)C1C=CCC1C(C(=O)O)N2 (centres undefined),·,–,–,–,–,83
COc1ccc(NC(=S)NNC(=O)C(C)n2nc(C)c([N+](=O)[O-])c2C)cc1 (centres undefined),–,–,–,–,–,68.4
SMILES,RanGTP-Impb inh,Efa HMGR inh,Runt-SMMHC FRET,Runt-CBFb FRET,Wee1 stabilizer,PHOSPHO1 inh
CC1=C(C(N)=O)C(c2ccccc2F)n2nc(CCCO)nc2N1 (centres undefined),–,·,·,·,·,–
S=c1[nH]ncn1/N=C/c1ccccc1,–,–,–,–,–,88.9
CCCCN(C)CC(O)Cn1cc(/C=C/C(=O)c2ccc(OCC)cc2)c2ccccc21 (centres undefined),25,·,·,·,·,–
COc1cccc(NC(=O)c2ccnc(N3CCC(C(=O)NCc4cc(OC)ccc4OC)CC3)c2)c1,–,·,·,·,·,–
Cc1c(Cl)cccc1NC(=O)N1CCCN(c2nc(-c3ccccc3)ns2)CC1,–,·,–,–,–,–
O=C(O)C1=C[C@H](c2ccc(F)cc2)C[C@H](OCc2ccc(CO)cc2)O1,–,·,–,–,·,–
N#Cc1c(SCc2ccc(Cl)cc2)sc(C(=O)c2ccccc2)c1N,–,–,–,–,–,89
COc1ccc(NC(=O)NC2(C(=O)N3CCCCC3)CCCCC2)cc1,–,·,·,·,·,–
CCCCCCc1cc2cc(C(=O)NC)c(=N)oc2cc1O,166.2,–,60.4,–,–,–
Cc1ccc(N2C(=O)Nc3ccccc3C2(O)C(=O)N2CCN(c3ccccn3)CC2)cc1C (centres undefined),–,–,–,–,–,–
CC(C)OCCCn1c(=S)[nH]c2cc3c(cc2c1=O)OCO3,–,–,–,–,–,88
O=C(Cc1ccccc1)NCC(=O)OCC(=O)c1ccc(Cl)cc1,–,·,·,·,·,–
COc1cc(Cl)c(C)cc1NC(=O)COC(=O)C(NS(=O)(=O)c1ccc(Cl)cc1)C(C)O (centres undefined),–,–,–,–,–,–
CC(C)(C)C1=C(C#N)C(c2ccncc2)C(C#N)=C(N)O1 (centres undefined),–,–,–,–,–,–
CC(=O)c1cccc(-c2ccc3c(=O)[nH]c(Nc4ccccc4)cc3c2)c1,22,·,·,·,·,·
COCCn1c(SCC(=O)c2ccc(Cl)cc2)nnc1C(C)C,–,–,–,–,–,75
COc1cc(/C=C2\Oc3cc(O)ccc3C2=O)ccc1O,–,·,78.5,–,·,–
COC(=O)c1ccc(CSc2nc3scc(-c4cccs4)c3c(=O)[nH]2)o1,–,–,–,–,–,72
COc1ccc(Cc2nc3ccccc3n2C)cc1,–,–,–,·,–,–
COc1cccc(N(CC(=O)NC2CCCCC2)C(=O)CCC(=O)Nc2nc(C)cs2)c1,–,·,·,·,·,–
O=[N+]([O-])c1ccc(N2CCCCC2)c(-c2nn[nH]n2)c1,–,14,–,–,–,–
O=C(N/N=C\C=C\c1ccc2c(c1)OCO2)C1COc2ccccc2O1 (centres undefined),–,–,–,–,9.3,–
COCCN1C=C(C(=O)OC)C(c2ccccc2Cl)C(C(=O)OC)=C1,58,–,86,64,–,–
CCc1ccc(NC(=O)CC2C(=O)Nc3c2c(=O)n(C)c(=O)n3C)cc1 (centres undefined),–,12,–,–,–,–
Cc1nn(C)c2nc(-c3cccs3)cc(C(F)(F)F)c12,–,–,–,–,–,–
Cc1ccc(C(=O)/C=C/c2c[nH]c3ccccc23)cc1,54.2,–,–,–,–,–
Cc1cccc2c1cnn2C(=O)Nc1ccccc1Cl,–,·,·,·,·,–
Cc1ccc2c(n1)sc1c(-c3ccccc3)c(C#N)c(N)nc12,56,–,100,–,–,–
CCc1cc[n+](-c2nc([O-])sc2C=O)cc1,–,–,–,–,–,79.2
COc1ccccc1CNC(=O)CSc1ccsc1[N+](=O)[O-],–,–,–,–,9.2,–

# Screening results: PubChem BioAssay, several laboratories
